Columns and labels:
Conditions in all cases: stereoisomer not certain
[1] = target: T1, OR10A7 (Homo sapiens) (UniProt Q8NGE5)
T1 sequence (whole entry): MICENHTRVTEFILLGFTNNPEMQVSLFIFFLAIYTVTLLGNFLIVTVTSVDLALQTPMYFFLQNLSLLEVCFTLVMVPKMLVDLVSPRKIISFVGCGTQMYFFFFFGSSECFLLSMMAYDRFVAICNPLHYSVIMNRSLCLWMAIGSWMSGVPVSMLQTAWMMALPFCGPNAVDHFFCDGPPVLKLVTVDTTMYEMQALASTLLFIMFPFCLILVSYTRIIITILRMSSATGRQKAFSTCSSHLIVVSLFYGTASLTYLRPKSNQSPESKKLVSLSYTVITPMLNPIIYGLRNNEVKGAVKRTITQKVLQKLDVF
Summary of the method: (§1)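 Transient luciferase assays in mammalian cell lines were common, though methods varied by source. The values come from published papers and their supplementary material, with extra details from the original authors when needed. Responsive refers to a measured signal the original authors judged statistically different from baseline, and non-responsive (inactive) to the remainder.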

[2] = target: T2, OR10A3 (Homo sapiens) (UniProt P58181)
T2 sequence (whole entry): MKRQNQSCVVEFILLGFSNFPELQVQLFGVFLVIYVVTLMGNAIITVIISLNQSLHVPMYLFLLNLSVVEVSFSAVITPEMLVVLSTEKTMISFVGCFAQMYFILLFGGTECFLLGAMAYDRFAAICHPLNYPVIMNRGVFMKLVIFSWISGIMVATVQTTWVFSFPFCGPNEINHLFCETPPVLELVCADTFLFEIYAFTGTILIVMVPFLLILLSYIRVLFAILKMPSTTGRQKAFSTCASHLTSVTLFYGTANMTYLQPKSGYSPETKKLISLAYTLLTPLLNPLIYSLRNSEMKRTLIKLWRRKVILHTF
Summary of the method: as §1

[3] = target: T3, OR10A4 (Homo sapiens) (UniProt Q9H209)
T3 sequence (whole entry): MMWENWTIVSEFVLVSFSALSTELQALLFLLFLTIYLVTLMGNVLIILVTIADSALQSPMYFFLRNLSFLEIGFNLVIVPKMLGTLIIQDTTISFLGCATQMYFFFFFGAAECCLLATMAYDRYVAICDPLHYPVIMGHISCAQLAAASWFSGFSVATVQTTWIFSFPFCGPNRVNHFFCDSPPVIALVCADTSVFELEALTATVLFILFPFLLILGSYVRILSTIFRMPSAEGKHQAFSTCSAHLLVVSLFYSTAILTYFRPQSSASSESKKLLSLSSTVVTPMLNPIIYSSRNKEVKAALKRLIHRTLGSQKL
Summary of the method: as §1

[4] = target: T4, OR10A5 (Homo sapiens) (UniProt Q9H207)
T4 sequence (whole entry): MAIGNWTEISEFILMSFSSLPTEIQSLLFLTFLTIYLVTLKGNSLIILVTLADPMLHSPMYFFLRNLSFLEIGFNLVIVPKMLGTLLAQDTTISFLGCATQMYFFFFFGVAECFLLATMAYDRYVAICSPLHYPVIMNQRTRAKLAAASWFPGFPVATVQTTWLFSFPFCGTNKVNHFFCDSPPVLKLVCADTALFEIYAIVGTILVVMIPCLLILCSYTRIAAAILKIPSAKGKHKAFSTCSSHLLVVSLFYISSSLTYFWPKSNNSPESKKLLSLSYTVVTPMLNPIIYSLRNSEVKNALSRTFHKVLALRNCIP
Summary of the method: as §1

[5] = target: T5, OR10A6 (Homo sapiens) (UniProt Q8NH74)
T5 sequence (whole entry): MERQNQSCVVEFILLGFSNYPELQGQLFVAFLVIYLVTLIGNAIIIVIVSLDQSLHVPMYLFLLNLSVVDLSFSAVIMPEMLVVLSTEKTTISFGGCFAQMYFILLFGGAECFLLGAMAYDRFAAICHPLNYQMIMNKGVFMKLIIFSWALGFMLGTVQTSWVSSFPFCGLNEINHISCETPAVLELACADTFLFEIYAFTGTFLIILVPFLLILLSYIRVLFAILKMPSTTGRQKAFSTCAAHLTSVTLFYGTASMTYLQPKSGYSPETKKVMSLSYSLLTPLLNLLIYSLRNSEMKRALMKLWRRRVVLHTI
Summary of the method: as §1

[6] = target: T6, OR10AD1 (Homo sapiens) (UniProt Q8NGE0)
T6 sequence (whole entry): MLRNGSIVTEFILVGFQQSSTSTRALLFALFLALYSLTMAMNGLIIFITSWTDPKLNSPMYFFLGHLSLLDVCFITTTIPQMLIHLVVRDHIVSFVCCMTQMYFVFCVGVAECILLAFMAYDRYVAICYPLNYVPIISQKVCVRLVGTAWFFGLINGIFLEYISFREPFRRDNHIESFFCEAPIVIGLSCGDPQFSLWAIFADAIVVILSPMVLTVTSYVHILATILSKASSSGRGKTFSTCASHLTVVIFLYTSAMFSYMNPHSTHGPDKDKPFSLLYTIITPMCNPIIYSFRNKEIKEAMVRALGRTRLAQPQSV
Summary of the method: as §1

[7] = target: T7, OR10AG1 (Homo sapiens) (UniProt Q8NH19)
T7 sequence (whole entry): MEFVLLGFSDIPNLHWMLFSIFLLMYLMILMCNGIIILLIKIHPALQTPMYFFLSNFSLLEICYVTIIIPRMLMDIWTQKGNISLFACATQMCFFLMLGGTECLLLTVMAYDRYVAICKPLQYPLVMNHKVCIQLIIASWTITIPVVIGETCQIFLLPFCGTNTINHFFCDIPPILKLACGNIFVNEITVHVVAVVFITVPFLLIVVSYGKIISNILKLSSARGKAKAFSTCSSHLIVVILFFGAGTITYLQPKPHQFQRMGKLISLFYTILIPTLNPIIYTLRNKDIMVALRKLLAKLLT
Summary of the method: as §1

[8] = target: T8, OR10C1 (Homo sapiens) (UniProt Q96KK4)
T8 sequence (whole entry): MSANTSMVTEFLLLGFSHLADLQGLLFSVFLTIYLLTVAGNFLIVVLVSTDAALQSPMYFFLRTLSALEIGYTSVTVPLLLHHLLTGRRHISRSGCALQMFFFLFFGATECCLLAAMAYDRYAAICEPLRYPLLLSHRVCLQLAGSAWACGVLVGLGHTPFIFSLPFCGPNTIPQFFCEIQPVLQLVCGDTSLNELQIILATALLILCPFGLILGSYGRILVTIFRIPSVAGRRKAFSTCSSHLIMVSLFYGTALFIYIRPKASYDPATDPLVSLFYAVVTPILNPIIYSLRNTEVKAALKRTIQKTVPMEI
Summary of the method: as §1

[9] = target: T9, OR10D3 (Homo sapiens) (UniProt Q8NH80)
T9 sequence (whole entry): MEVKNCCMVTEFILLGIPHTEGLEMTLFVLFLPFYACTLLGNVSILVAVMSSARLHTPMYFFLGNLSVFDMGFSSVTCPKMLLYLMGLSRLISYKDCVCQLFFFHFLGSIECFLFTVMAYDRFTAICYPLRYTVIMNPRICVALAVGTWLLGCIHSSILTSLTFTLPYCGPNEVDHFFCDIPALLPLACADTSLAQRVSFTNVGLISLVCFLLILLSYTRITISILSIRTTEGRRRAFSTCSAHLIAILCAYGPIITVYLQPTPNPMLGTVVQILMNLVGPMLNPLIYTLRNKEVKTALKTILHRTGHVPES
Summary of the method: as §1

[10] = target: T10, OR10G2 (Homo sapiens) (UniProt Q8NGC3)
T10 sequence (whole entry): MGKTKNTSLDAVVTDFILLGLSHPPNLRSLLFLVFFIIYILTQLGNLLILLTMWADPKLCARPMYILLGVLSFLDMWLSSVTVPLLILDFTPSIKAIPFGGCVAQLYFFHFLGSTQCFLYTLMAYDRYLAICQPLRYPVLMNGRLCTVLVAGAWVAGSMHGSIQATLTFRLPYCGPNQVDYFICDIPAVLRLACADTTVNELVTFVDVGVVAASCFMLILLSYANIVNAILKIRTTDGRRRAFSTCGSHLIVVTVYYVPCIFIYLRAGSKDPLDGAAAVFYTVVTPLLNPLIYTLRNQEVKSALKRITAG
Summary of the method: as §1

[11] = target: T11, OR10G3 (Homo sapiens) (UniProt Q8NGC4)
T11 sequence (whole entry): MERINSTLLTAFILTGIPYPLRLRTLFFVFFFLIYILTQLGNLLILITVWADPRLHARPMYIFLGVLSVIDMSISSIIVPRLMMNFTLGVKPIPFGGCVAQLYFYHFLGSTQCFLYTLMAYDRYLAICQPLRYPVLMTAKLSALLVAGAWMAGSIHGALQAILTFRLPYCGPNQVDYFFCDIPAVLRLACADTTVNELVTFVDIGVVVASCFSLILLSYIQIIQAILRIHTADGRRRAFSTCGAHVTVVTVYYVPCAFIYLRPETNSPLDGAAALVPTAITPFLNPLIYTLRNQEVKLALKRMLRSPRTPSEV
Summary of the method: as §1

[12] = target: T12, OR10G4 (Homo sapiens) (UniProt Q8NGN3)
T12 sequence (whole entry): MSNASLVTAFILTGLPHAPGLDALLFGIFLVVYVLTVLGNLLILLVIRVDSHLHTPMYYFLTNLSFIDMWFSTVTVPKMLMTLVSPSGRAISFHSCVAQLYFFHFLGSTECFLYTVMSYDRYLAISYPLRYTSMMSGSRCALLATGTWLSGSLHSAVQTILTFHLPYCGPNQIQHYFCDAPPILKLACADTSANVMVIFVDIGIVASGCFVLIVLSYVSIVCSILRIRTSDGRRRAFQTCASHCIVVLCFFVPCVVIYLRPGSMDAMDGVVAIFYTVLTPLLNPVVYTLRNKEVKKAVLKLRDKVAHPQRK
Summary of the method: as §1

[13] = target: T13, OR10G6 (Homo sapiens) (UniProt Q8NH81)
T13 sequence (whole entry): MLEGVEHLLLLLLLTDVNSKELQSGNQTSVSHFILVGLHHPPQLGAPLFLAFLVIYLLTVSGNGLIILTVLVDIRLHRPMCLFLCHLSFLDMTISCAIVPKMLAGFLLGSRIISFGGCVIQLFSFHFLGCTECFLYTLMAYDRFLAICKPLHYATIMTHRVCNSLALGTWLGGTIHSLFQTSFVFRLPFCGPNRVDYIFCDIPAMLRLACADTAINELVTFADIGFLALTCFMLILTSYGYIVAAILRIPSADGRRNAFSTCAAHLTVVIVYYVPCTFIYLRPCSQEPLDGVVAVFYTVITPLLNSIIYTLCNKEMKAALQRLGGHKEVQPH
Summary of the method: as §1

[14] = target: T14, OR10G7 (Homo sapiens) (UniProt Q8NGN6)
T14 sequence (whole entry): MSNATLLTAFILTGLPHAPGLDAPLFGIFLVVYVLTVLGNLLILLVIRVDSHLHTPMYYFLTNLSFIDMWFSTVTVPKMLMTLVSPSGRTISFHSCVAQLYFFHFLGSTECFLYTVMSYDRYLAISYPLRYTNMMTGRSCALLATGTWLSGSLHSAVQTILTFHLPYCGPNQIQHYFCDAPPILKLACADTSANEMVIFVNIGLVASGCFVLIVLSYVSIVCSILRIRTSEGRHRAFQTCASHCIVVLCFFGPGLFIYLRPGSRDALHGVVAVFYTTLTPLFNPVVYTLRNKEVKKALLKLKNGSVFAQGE
Summary of the method: as §1

[15] = target: T15, OR10G8 (Homo sapiens) (UniProt Q8NGN5)
T15 sequence (whole entry): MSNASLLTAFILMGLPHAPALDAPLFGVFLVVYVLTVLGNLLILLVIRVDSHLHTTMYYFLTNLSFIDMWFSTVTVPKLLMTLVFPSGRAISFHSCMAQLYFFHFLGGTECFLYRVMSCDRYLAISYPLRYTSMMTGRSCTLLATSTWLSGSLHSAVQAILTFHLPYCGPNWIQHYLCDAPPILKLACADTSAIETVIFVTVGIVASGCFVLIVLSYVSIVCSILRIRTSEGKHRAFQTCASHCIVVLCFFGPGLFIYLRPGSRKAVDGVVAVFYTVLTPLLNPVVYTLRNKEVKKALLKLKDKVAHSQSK
Summary of the method: as §1

[16] = target: T16, OR10G9 (Homo sapiens) (UniProt Q8NGN4)
T16 sequence (whole entry): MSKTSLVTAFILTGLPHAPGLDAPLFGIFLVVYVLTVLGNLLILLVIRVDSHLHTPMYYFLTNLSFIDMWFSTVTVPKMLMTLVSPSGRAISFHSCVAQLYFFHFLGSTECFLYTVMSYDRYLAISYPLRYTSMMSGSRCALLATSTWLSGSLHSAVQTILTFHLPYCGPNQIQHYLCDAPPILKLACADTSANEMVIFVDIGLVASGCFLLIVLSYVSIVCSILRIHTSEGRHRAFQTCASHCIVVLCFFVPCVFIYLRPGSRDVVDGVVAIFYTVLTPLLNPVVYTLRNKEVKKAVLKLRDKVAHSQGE
Summary of the method: as §1

[17] = target: T17, OR10H1 (Homo sapiens) (UniProt Q9Y4A9)
T17 sequence (whole entry): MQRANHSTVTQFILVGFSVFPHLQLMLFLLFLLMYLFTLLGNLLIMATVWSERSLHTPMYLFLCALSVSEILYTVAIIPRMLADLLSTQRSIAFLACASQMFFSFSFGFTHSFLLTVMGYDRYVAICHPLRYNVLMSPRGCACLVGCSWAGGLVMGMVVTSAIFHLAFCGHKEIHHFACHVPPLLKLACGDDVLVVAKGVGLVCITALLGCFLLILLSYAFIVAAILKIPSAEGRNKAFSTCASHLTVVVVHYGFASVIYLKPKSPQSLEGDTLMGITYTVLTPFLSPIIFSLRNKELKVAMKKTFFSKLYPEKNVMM
Summary of the method: as §1

[18] = target: T18, OR10H2 (Homo sapiens) (UniProt O60403)
T18 sequence (whole entry): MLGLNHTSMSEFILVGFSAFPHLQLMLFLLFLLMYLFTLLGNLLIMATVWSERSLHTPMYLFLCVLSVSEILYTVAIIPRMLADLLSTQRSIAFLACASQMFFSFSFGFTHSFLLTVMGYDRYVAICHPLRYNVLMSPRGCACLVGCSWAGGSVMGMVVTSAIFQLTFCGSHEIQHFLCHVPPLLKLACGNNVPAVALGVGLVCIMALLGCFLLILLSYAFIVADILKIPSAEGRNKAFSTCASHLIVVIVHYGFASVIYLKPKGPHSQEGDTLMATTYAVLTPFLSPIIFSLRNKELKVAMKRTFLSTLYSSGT
Summary of the method: as §1

[19] = target: T19, OR10H3 (Homo sapiens) (UniProt O60404)
T19 sequence (whole entry): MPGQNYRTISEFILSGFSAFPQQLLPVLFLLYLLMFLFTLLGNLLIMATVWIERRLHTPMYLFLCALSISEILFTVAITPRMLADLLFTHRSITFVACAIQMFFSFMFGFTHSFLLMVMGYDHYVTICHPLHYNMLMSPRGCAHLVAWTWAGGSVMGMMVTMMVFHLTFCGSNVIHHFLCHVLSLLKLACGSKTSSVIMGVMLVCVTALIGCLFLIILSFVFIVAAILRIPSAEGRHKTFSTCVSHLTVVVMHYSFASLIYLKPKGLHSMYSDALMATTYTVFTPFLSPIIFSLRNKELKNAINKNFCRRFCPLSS
Summary of the method: as §1

Measured: odorant receptor agonist call;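 note: active if original authors judged signal statistically different from baseline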

CC1(C)CC(=O)CC(=O)C1
inactive: [1]

CC1=C(O)C(=O)C(C)O1 (stereo not given)
inactive: all assays above
